Data reported in ChEMBL document CHEMBL1275490, “Antifungal resistance of Candida glabrata vaginal isolates and development of a quantitative reverse transcription-PCR-based azole susceptibility assay” (2008).

What was measured:
Format in all cases: functional
Nakaseomyces glabratus [1] = assay: Antifungal activity against Candida glabrata clinical isolate obtained from vulvovaginal candidiasis patient assessed as resistant isolates by broth microdilution method
How it was run: (§1)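 C. glabrata isolates were recovered from cervicovaginal swabs. Species was identified by in-house species-specific real-time PCR and confirmed on chromogenic Candida agar. Susceptibility was tested by CLSI M27-A2 broth microdilution, and isolates were classed as S, S-DD or R from the MIC. Voriconazole categories used proposed breakpoints.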

Nakaseomyces glabratus [2] = assay: Antifungal activity against Candida glabrata clinical isolate overexpressing CDR1 gene obtained from cervicovaginal candidiasis patient assessed as resistant isolates by broth microdilution method
How it was run: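 Cervicovaginal swab isolates were classed by CLSI M27-A2 broth microdilution MIC. For expression, RNA came from mid-log cultures, column-purified and DNase-treated. Duplex qRT-PCR measured CDR1 (also PDH1, PDR1) against ACT1 as control, in triplicate independent amplifications from the same RNA. A ≥3-fold rise in CDR1 expression […].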

Nakaseomyces glabratus [3] = assay: Antifungal activity against Candida glabrata clinical isolate obtained from cervicovaginal candidiasis patient assessed as susceptible dose-dependent isolates by broth microdilution method; how it was run: as §1
Nakaseomyces glabratus [4] = assay: Antifungal activity against Candida glabrata clinical isolate obtained from vulvovaginal candidiasis patient assessed as susceptible isolates by broth microdilution method; how it was run: as §1
Nakaseomyces glabratus [5] = assay: Antifungal activity against Candida glabrata clinical isolate obtained from cervicovaginal candidiasis patient assessed as susceptible isolates by broth microdilution method; how it was run: as §1

SMILES | Activity (Nakaseomyces glabratus [1]) [%] | Activity (Nakaseomyces glabratus [2]) [%] | Activity (Nakaseomyces glabratus [3]) [%] | Activity (Nakaseomyces glabratus [4]) [%] | Activity (Nakaseomyces glabratus [5]) [%]
OC(Cn1cncn1)(Cn1cncn1)c1ccc(F)cc1F [FLUCONAZOLE] | 51.8 | 26.9 | 42.2 | 15.2 | 30.9
C[C@@H](c1ncncc1F)[C@](O)(Cn1cncn1)c1ccc(F)cc1F [VORICONAZOLE] |  | 24 | 13.7 |  | 62.3
Clc1ccc(COC(Cn2ccnc2)c2ccc(Cl)cc2Cl)c(Cl)c1 (stereo not given) [MICONAZOLE] |  |  | 0 |  | 100
